From ChEMBL document CHEMBL1944602, “Synthesis and biological characterisation of sirtuin inhibitors based on the tenovins” (Bioorg Med Chem, 2012)
Activity calls are given as the source filed them. The rule behind the calls is not given here.

What follows are molecules tested against T1, NAD-dependent protein deacetylase sirtuin-1 (Homo sapiens) (UniProt Q96EB6) (assay: Inhibition of SirT1 in human ARN8 cells assessed as p53 activation at 20 uM by beta-galactosidase reporter gene assay relative to control).
T1 sequence (whole entry): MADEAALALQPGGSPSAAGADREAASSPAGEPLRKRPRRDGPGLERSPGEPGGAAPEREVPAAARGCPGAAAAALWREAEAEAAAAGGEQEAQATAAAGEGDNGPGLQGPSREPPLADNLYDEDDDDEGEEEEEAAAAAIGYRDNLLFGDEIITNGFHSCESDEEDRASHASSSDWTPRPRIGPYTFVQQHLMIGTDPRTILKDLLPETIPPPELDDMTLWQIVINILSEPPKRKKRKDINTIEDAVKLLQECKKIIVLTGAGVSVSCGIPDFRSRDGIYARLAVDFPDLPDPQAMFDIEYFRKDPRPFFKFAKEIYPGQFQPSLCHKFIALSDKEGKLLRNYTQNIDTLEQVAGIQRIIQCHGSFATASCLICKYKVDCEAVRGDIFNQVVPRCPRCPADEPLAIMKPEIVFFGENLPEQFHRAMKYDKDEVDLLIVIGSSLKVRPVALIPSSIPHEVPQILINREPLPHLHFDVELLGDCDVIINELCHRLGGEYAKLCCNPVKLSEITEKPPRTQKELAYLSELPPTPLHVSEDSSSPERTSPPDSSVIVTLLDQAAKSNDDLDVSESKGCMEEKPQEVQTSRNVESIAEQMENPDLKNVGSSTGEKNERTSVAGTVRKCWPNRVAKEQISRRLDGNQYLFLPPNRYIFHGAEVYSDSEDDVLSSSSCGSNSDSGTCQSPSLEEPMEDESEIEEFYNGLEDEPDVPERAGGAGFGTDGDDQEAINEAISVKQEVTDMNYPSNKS
Assay type: cell-based
In short: (§1)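 p53-dependent transcription measured with a beta-galactosidase reporter in ARN8 cells, run in triplicate. Read-out is the ratio of signal in treated cells to DMSO-control cells, given to 2 significant figures; a positive or negative activity call is also recorded.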

fold change (FC)	Structure (SMILES)
1.12	COc1ccc(C(=O)NC(=S)Nc2ccc(NC(=O)CCCCN(C)C)cc2)cc1
1.01	CN(C)CCCCC(=O)Nc1ccc(NC(=S)NC(=O)c2ccc(Br)cc2)cc1
1.1	Cc1ccc(C(=O)NC(=S)Nc2ccc(NC(=O)CCCCN(C)C)cc2)cc1
1.4	CN(C)CCCCC(=O)Nc1ccc(NC(=S)NC(=O)c2ccc(C(C)(C)C)c(Br)c2)cc1
1.2	COc1cccc(C(=O)NC(=S)Nc2ccc(NC(=O)CCCCN(C)C)cc2)c1
0.89	Cc1cccc(C(=O)NC(=S)Nc2ccc(NC(=O)CCCCN(C)C)cc2)c1
1.2	CN(C)CCCCC(=O)Nc1ccc(NC(=S)NC(=O)c2cccc(Br)c2)cc1
1.01	CN(C)CCCCC(=O)Nc1ccc(NC(=S)NC(=O)c2ccc(Cl)cc2)cc1
1	CN(C)CCCCC(=O)Nc1ccc(NC(=S)NC(=O)c2cccc(Cl)c2)cc1
2.4	CCCc1ccc(C(=O)NC(=S)Nc2ccc(NC(=O)CCCCN(C)C)cc2)cc1
0.92	CN(C)CCCCC(=O)Nc1ccc(NC(=S)NC(=O)c2ccccc2)cc1

These molecules were tested against T1, NAD-dependent protein deacetylase sirtuin-1 (Homo sapiens) (assay: Inhibition of SirT1 in human ARN8 cells assessed as p53 activation at 10 uM by beta-galactosidase reporter gene assay relative to control).
Assay type: cell-based
In short: as §1

fold change (FC)	Structure (SMILES)
1.1	COc1ccc(C(=O)NC(=S)Nc2ccc(NC(=O)CCCCN(C)C)cc2)cc1
1.1	CN(C)CCCCC(=O)Nc1ccc(NC(=S)NC(=O)c2ccc(Br)cc2)cc1
1.1	Cc1ccc(C(=O)NC(=S)Nc2ccc(NC(=O)CCCCN(C)C)cc2)cc1
1.1	CN(C)CCCCC(=O)Nc1ccc(NC(=S)NC(=O)c2ccc(C(C)(C)C)c(Br)c2)cc1
1.1	COc1cccc(C(=O)NC(=S)Nc2ccc(NC(=O)CCCCN(C)C)cc2)c1
0.89	Cc1cccc(C(=O)NC(=S)Nc2ccc(NC(=O)CCCCN(C)C)cc2)c1
1.2	CN(C)CCCCC(=O)Nc1ccc(NC(=S)NC(=O)c2cccc(Br)c2)cc1
1.2	CN(C)CCCCC(=O)Nc1ccc(NC(=S)NC(=O)c2ccc(Cl)cc2)cc1
1.1	CN(C)CCCCC(=O)Nc1ccc(NC(=S)NC(=O)c2cccc(Cl)c2)cc1
1.5	CCCc1ccc(C(=O)NC(=S)Nc2ccc(NC(=O)CCCCN(C)C)cc2)cc1
0.97	CN(C)CCCCC(=O)Nc1ccc(NC(=S)NC(=O)c2ccccc2)cc1

What follows are molecules tested against T1, NAD-dependent protein deacetylase sirtuin-1 (Homo sapiens) (assay: Inhibition of SirT1 in human ARN8 cells assessed as p53 activation at 5 uM by beta-galactosidase reporter gene assay relative to control).
Assay type: cell-based
In short: as §1

fold change (FC)	Structure (SMILES)
1	COc1ccc(C(=O)NC(=S)Nc2ccc(NC(=O)CCCCN(C)C)cc2)cc1
1	CN(C)CCCCC(=O)Nc1ccc(NC(=S)NC(=O)c2ccc(Br)cc2)cc1
1.2	Cc1ccc(C(=O)NC(=S)Nc2ccc(NC(=O)CCCCN(C)C)cc2)cc1
1.1	CN(C)CCCCC(=O)Nc1ccc(NC(=S)NC(=O)c2ccc(C(C)(C)C)c(Br)c2)cc1
1.1	COc1cccc(C(=O)NC(=S)Nc2ccc(NC(=O)CCCCN(C)C)cc2)c1
0.94	Cc1cccc(C(=O)NC(=S)Nc2ccc(NC(=O)CCCCN(C)C)cc2)c1
1.1	CN(C)CCCCC(=O)Nc1ccc(NC(=S)NC(=O)c2cccc(Br)c2)cc1
1.1	CN(C)CCCCC(=O)Nc1ccc(NC(=S)NC(=O)c2ccc(Cl)cc2)cc1
1.1	CN(C)CCCCC(=O)Nc1ccc(NC(=S)NC(=O)c2cccc(Cl)c2)cc1
1	CCCc1ccc(C(=O)NC(=S)Nc2ccc(NC(=O)CCCCN(C)C)cc2)cc1
1.1	CN(C)CCCCC(=O)Nc1ccc(NC(=S)NC(=O)c2ccccc2)cc1

What follows are molecules tested against T1, NAD-dependent protein deacetylase sirtuin-1 (Homo sapiens) (assay: Inhibition of SirT1 in human ARN8 cells assessed as p53 activation at 20 uM by beta-galactosidase reporter gene assay).
Assay type: cell-based
In short: as §1

inhibition	Structure (SMILES)
inactive	COc1ccc(C(=O)NC(=S)Nc2ccc(NC(=O)CCCCN(C)C)cc2)cc1
inactive	CN(C)CCCCC(=O)Nc1ccc(NC(=S)NC(=O)c2ccc(Br)cc2)cc1
inactive	Cc1ccc(C(=O)NC(=S)Nc2ccc(NC(=O)CCCCN(C)C)cc2)cc1
Active	CN(C)CCCCC(=O)Nc1ccc(NC(=S)NC(=O)c2ccc(C(C)(C)C)c(Br)c2)cc1
inactive	COc1cccc(C(=O)NC(=S)Nc2ccc(NC(=O)CCCCN(C)C)cc2)c1
inactive	Cc1cccc(C(=O)NC(=S)Nc2ccc(NC(=O)CCCCN(C)C)cc2)c1
inactive	CN(C)CCCCC(=O)Nc1ccc(NC(=S)NC(=O)c2ccc(Cl)cc2)cc1
inactive	CN(C)CCCCC(=O)Nc1ccc(NC(=S)NC(=O)c2cccc(Cl)c2)cc1
Active	CCCc1ccc(C(=O)NC(=S)Nc2ccc(NC(=O)CCCCN(C)C)cc2)cc1
inactive	CN(C)CCCCC(=O)Nc1ccc(NC(=S)NC(=O)c2ccccc2)cc1

Each molecule was assayed against T1, NAD-dependent protein deacetylase sirtuin-1 (Homo sapiens) (assay: Inhibition of SirT1 in human ARN8 cells assessed as p53 activation at 10 uM by beta-galactosidase reporter gene assay).
Assay type: cell-based
In short: as §1

inhibition	Structure (SMILES)
inactive	COc1ccc(C(=O)NC(=S)Nc2ccc(NC(=O)CCCCN(C)C)cc2)cc1
inactive	CN(C)CCCCC(=O)Nc1ccc(NC(=S)NC(=O)c2ccc(Br)cc2)cc1
inactive	Cc1ccc(C(=O)NC(=S)Nc2ccc(NC(=O)CCCCN(C)C)cc2)cc1
inactive	CN(C)CCCCC(=O)Nc1ccc(NC(=S)NC(=O)c2ccc(C(C)(C)C)c(Br)c2)cc1
inactive	COc1cccc(C(=O)NC(=S)Nc2ccc(NC(=O)CCCCN(C)C)cc2)c1
inactive	Cc1cccc(C(=O)NC(=S)Nc2ccc(NC(=O)CCCCN(C)C)cc2)c1
inactive	CN(C)CCCCC(=O)Nc1ccc(NC(=S)NC(=O)c2cccc(Br)c2)cc1
inactive	CN(C)CCCCC(=O)Nc1ccc(NC(=S)NC(=O)c2ccc(Cl)cc2)cc1
inactive	CN(C)CCCCC(=O)Nc1ccc(NC(=S)NC(=O)c2cccc(Cl)c2)cc1
Active	CCCc1ccc(C(=O)NC(=S)Nc2ccc(NC(=O)CCCCN(C)C)cc2)cc1
inactive	CN(C)CCCCC(=O)Nc1ccc(NC(=S)NC(=O)c2ccccc2)cc1

These molecules were tested against T1, NAD-dependent protein deacetylase sirtuin-1 (Homo sapiens) (assay: Inhibition of SirT1 in human ARN8 cells assessed as p53 activation at 5 uM by beta-galactosidase reporter gene assay).
Assay type: cell-based
In short: as §1

inhibition	Structure (SMILES)
inactive	COc1ccc(C(=O)NC(=S)Nc2ccc(NC(=O)CCCCN(C)C)cc2)cc1
inactive	CN(C)CCCCC(=O)Nc1ccc(NC(=S)NC(=O)c2ccc(Br)cc2)cc1
inactive	Cc1ccc(C(=O)NC(=S)Nc2ccc(NC(=O)CCCCN(C)C)cc2)cc1
inactive	CN(C)CCCCC(=O)Nc1ccc(NC(=S)NC(=O)c2ccc(C(C)(C)C)c(Br)c2)cc1
inactive	COc1cccc(C(=O)NC(=S)Nc2ccc(NC(=O)CCCCN(C)C)cc2)c1
inactive	Cc1cccc(C(=O)NC(=S)Nc2ccc(NC(=O)CCCCN(C)C)cc2)c1
inactive	CN(C)CCCCC(=O)Nc1ccc(NC(=S)NC(=O)c2cccc(Br)c2)cc1
inactive	CN(C)CCCCC(=O)Nc1ccc(NC(=S)NC(=O)c2ccc(Cl)cc2)cc1
inactive	CN(C)CCCCC(=O)Nc1ccc(NC(=S)NC(=O)c2cccc(Cl)c2)cc1
inactive	CCCc1ccc(C(=O)NC(=S)Nc2ccc(NC(=O)CCCCN(C)C)cc2)cc1
inactive	CN(C)CCCCC(=O)Nc1ccc(NC(=S)NC(=O)c2ccccc2)cc1

The molecules below were run against T2, NAD-dependent protein deacetylase sirtuin-2 (Homo sapiens, UniProt Q8IXJ6) (assay: Inhibition of recombinant human SitT2 by Fluor de Lys fluorescence assay).
T2 sequence (Q8IXJ6 whole entry): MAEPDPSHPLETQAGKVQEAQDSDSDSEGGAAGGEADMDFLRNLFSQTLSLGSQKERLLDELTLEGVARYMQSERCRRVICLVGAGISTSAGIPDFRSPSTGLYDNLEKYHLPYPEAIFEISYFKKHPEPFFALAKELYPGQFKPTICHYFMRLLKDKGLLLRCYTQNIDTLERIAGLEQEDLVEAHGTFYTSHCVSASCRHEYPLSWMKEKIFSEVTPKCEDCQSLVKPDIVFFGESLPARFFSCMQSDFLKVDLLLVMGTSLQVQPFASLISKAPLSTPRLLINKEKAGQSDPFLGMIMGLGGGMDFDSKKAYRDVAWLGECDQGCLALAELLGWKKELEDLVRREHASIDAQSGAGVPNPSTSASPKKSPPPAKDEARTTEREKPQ

IC50 [µM]	Structure (SMILES)
50.6	COc1ccc(C(=O)NC(=S)Nc2ccc(NC(=O)CCCCN(C)C)cc2)cc1
55	CN(C)CCCCC(=O)Nc1ccc(NC(=S)NC(=O)c2ccc(Br)cc2)cc1
> 90	Cc1ccc(C(=O)NC(=S)Nc2ccc(NC(=O)CCCCN(C)C)cc2)cc1
> 90	Cc1cccc(C(=O)NC(=S)Nc2ccc(NC(=O)CCCCN(C)C)cc2)c1
> 90	CN(C)CCCCC(=O)Nc1ccc(NC(=S)NC(=O)c2ccc(Cl)cc2)cc1
7.85	CCCc1ccc(C(=O)NC(=S)Nc2ccc(NC(=O)CCCCN(C)C)cc2)cc1
> 90	CN(C)CCCCC(=O)Nc1ccc(NC(=S)NC(=O)c2ccccc2)cc1

The molecules below were run against T1, NAD-dependent protein deacetylase sirtuin-1 (Homo sapiens) (assay: Inhibition of recombinant human SitT1 at 60 uM by Fluor de Lys fluorescence assay).
In short: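 Human recombinant SirT1 deacetylation measured with the Fluor de Lys fluorescence kit at a fixed 60 µM inhibitor. Tested on two separate occasions; percent inhibition reported as a mean weighted to the standard error.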

inhibition [%]	Structure (SMILES)
48.5	COc1ccc(C(=O)NC(=S)Nc2ccc(NC(=O)CCCCN(C)C)cc2)cc1
13.5	CN(C)CCCCC(=O)Nc1ccc(NC(=S)NC(=O)c2ccc(Br)cc2)cc1
47.3	Cc1ccc(C(=O)NC(=S)Nc2ccc(NC(=O)CCCCN(C)C)cc2)cc1
93.5	CN(C)CCCCC(=O)Nc1ccc(NC(=S)NC(=O)c2ccc(C(C)(C)C)c(Br)c2)cc1
25.3	COc1cccc(C(=O)NC(=S)Nc2ccc(NC(=O)CCCCN(C)C)cc2)c1
5.2	Cc1cccc(C(=O)NC(=S)Nc2ccc(NC(=O)CCCCN(C)C)cc2)c1
70.5	CN(C)CCCCC(=O)Nc1ccc(NC(=S)NC(=O)c2cccc(Br)c2)cc1
53.4	CN(C)CCCCC(=O)Nc1ccc(NC(=S)NC(=O)c2ccc(Cl)cc2)cc1
29.2	CN(C)CCCCC(=O)Nc1ccc(NC(=S)NC(=O)c2cccc(Cl)c2)cc1
50.9	CCCc1ccc(C(=O)NC(=S)Nc2ccc(NC(=O)CCCCN(C)C)cc2)cc1
3.5	CN(C)CCCCC(=O)Nc1ccc(NC(=S)NC(=O)c2ccccc2)cc1

Each molecule was assayed against T3, NAD-dependent protein deacetylase sirtuin-1 (Homo sapiens, UniProt Q96EB6) (assay: Inhibition of recombinant human SitT1 by Fluor de Lys fluorescence assay).
T3 sequence (Q96EB6 whole entry): T1 sequence (whole entry)

IC50 [µM]	Structure (SMILES)
> 90	COc1ccc(C(=O)NC(=S)Nc2ccc(NC(=O)CCCCN(C)C)cc2)cc1
> 90	CN(C)CCCCC(=O)Nc1ccc(NC(=S)NC(=O)c2ccc(Br)cc2)cc1
> 90	Cc1ccc(C(=O)NC(=S)Nc2ccc(NC(=O)CCCCN(C)C)cc2)cc1
> 90	Cc1cccc(C(=O)NC(=S)Nc2ccc(NC(=O)CCCCN(C)C)cc2)c1
> 90	CN(C)CCCCC(=O)Nc1ccc(NC(=S)NC(=O)c2ccc(Cl)cc2)cc1
60.2	CCCc1ccc(C(=O)NC(=S)Nc2ccc(NC(=O)CCCCN(C)C)cc2)cc1
> 90	CN(C)CCCCC(=O)Nc1ccc(NC(=S)NC(=O)c2ccccc2)cc1
